Source: PubChem BioAssay (several laboratories)
SR-BI DiI-HDL act: enhances SR-BI lipid uptake from DiI-HDL. CHO ldlA[mSR-BI] cells, DiI-HDL uptake fluorescence, 3 h; 100 = double the neutral-control signal. activation, % at 12.5 µM. 0.096% of 320,000 active. AID 504775;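 active = mean replicate activation of at least 60% and every replicate at or above 60%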;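 also: 0% = median plate neutral-control signal and 100% = twice that signal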
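System: CHO ldlA[mSR-BI] cells / Medium: HEPES-buffered (25 mM, pH 7.4) F12 plus 0.5% BSA / Probe or stimulus: labelled HDL, 10 µg/mL / Doses: single compound concentration, delivered by pin transfer / Schedule: 3 h, 37 °C / Measured by: DiI fluorescence, bottom read / Measure: cell-associated DiI fluorescence as measure of HDL uptake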
Rin1-Abl PPI inh: inhibitors of human Rin1-Abl protein interaction; P00519+Q13671; TR-FRET Rin1/Abl binding, biochemical; inhibition, % at 7.35 µM; 0.4% of 360,000 active; AID 588664; in the data active = inhibition above about 5%, passing the limit was not always enough
GRK2 aptamer HTS: blocks RNA aptamer binding to human GRK2; 0.59% of 330,000 active; inhibition of aptamer binding, % at 10 µM; P25098; bead flow cytometry, FAM-aptamer displacement from GRK2; AID 488847;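 active = inhibition of aptamer binding above 40%, roughly 3 SD of noise, on plates passing a quality check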;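 also: median bead fluorescence of bound FAM aptamer so fluorescent compounds give negative values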
Target sequence (P25098 whole entry, looked up): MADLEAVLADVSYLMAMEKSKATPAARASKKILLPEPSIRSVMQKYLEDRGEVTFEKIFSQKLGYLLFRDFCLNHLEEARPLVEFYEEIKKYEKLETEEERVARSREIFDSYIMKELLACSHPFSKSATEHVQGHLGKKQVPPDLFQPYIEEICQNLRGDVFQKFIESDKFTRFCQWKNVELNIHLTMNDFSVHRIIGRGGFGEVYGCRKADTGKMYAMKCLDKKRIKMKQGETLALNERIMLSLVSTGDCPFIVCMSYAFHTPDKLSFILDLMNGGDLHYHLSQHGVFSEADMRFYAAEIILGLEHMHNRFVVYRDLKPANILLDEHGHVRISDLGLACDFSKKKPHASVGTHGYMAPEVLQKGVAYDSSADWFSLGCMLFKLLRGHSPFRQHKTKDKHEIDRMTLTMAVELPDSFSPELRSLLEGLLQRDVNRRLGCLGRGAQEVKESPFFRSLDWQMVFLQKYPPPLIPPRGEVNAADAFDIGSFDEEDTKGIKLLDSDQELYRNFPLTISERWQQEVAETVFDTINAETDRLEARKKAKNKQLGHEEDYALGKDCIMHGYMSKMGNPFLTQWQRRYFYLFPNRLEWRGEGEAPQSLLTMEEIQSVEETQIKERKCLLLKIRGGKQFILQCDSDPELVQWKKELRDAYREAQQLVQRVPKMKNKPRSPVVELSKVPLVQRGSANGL
SR-BI HDL uptake: inhibitors of mouse SR-BI mediated HDL lipid uptake | Q61009 | ldlA[mSR-BI] CHO cells, DiI-HDL uptake fluorescence, 3 h | inhibition, % at 12.5 µM | 0.96% of 320,000 active;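 active = mean replicate inhibition of at least 70% and a set share of replicates each scoring 70 or more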;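 also: 0% = median of neutral control wells and 100% = median of positive control wells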
Rin1-Abl confirm: Rin1-Abl interaction inhibition confirmation; shares compounds with Rin1-Abl PPI inh; TR-FRET Rin1-Abl binding, purified proteins; inhibition, % at 7.35 µM; 49% of 1,300 active
GFP quench: GFP fluorescence interference artifact; shares compounds with Rin1-Abl PPI inh; inhibitors/quenchers counterscreen; inhibition, % at 6.75 µM; 8.5% of 1,300 active;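 also: ABL1-eGFP fusion protein alone without its partner RIN1-SBP; 0% = protein with vehicle and 100% = wells lacking protein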
GFP quench dose: counter-screen for Rin1-Abl inhibitors: GFP quenchers, dose response; shares compounds with Rin1-Abl PPI inh; IC50, µM; 230 tested, under 10 active; AID 602182; GFP fluorescence interference/quenching counterscreen; call rule not given here;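 also: ABL1-eGFP fusion protein alone without its RIN1 binding partner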
An asterisk follows results filed as active; · = not tested or not shown. Rows were chosen to be rich in hits. Some 1.9% of all compounds tested hit in one or more screens of this group. Rule as the data show it, unless noted: active = inhibition above about 6.5%; inactive = the rest.

SMILES	SR-BI DiI-HDL act	Rin1-Abl PPI inh	GRK2 aptamer HTS	SR-BI HDL uptake	Rin1-Abl confirm	GFP quench	others
Cc1cc(N2CCN(C)CC2)nc2ccc(NC(=S)N3CCCCC3)cc12	-31	-3	·	31	·	·
Cc1ccc(S(=O)(=O)N2CCOCC2)cc1C(=O)NCCCN1CCCC1=O	·	2	·	·	·	·
COc1ccc(-c2cc3c(=O)n(CC(=O)NCc4ccc(C)cc4)ncn3n2)cc1	5	-2	0	-5	·	·
Cc1cc2cc(CNC(=O)c3ccc(S(=O)(=O)N4CCCC4)cc3)ccc2n1C	0	-51	3	0	·	·
CCOc1ccc(NC(=O)CN(C)C(=O)C2CC(=O)N(c3ccc4c(c3)OCCO4)C2)cc1OCC (stereo not drawn)	-52	1	0	52	·	·
Cc1sc2ncn(CC(=O)NCC(=O)N3CCN(c4ccccc4F)CC3)c(=O)c2c1C	26	26*	1	-26	0	-6
CCOC(=O)CNC(=O)N1C[C@H]2CON(C)[C@H]2C[C@H]1c1ccccc1Br	·	4	·	·	·	·
COc1ccc(NC(=O)c2cc(C)nc3ccccc23)cc1S(=O)(=O)N1CCOCC1	-32	4	3	32	·	·
CCc1ccc(C(=O)Cc2cc3cccc(OC)c3oc2=O)cc1	6	8.5*	0	-6	1	0
Cc1ccc(-c2nnc(N3CCC(C)CC3)c3ccccc23)cc1	-66	1	0	66	·	·
Cc1ccc(-n2c(C)cc(/C=N/NC(=O)c3ccncc3)c2C)cc1	-30	2	2	30	·	·
COc1ccc(-c2cccc(C3CC=CC4C3C(=O)N(Cc3ccccc3)C4c3ccc4ccccc4c3)c2)cc1 (stereo not drawn)	15	1	2	-15	·	·
CC1(C(=O)NS(=O)(=O)c2ccc(F)cc2F)CCN1C(=O)C/C=C/c1ccccc1 (stereo not drawn)	·	2	·	·	·	·
CCc1cccc(NC(=O)c2sc3nc4n(c(=O)c3c2C)CCC4)c1	-18	10*	0	18	-3	0
CC(C)CN(C(=O)c1cc(=O)[nH]c2ccccc12)c1c(N)n(Cc2ccccc2)c(=O)[nH]c1=O	-11	4	0	11	·	·
Cn1c(=O)oc2cc(S(=O)(=O)N3CCCC(C(=O)Nc4nccs4)C3)ccc21 (stereo not drawn)	6	11*	0	-7	1	-1
COc1ccc(C(=O)C2CCCN(Cc3cccn3-c3nccs3)C2)cc1OC (stereo not drawn)	·	6.0*	0	·	-3	-1
Cc1ccc(-c2nnc(N3CCN(C(=O)c4ccco4)CC3)c3ccccc23)cc1	-64	13*	0	64	7.9*	1
COc1ccc(NC(=O)CS(=O)CC(=O)NC2CCCc3ccccc32)cc1 (stereo not drawn)	-34	3	3	34	·	·
O=C1CN(C(=O)c2ccccn2)c2ccccc2N1	-16	-2	0	16	·	·
NS(=O)(=O)c1ccc(Nc2nc(-c3cccc([N+](=O)[O-])c3)cs2)cc1	-64	-2	0	64	·	·
COc1ccc(-c2csc(C3=C(O)CN(Cc4ccc(S(N)(=O)=O)cc4)C3=N)n2)cc1OC	-8	0	0	8	·	·
CC(CN1CCCCC1)NC(=O)c1scnc1-c1ccccc1 (stereo not drawn)	·	1	·	·	·	·
O=C(NCc1ccccc1Cl)c1ccc(NC2=NC3CS(=O)(=O)CC3S2)cc1 (stereo not drawn)	24	-2	0	-24	·	·
Cn1c(=O)c2c(nc(CN3CCN(C(=O)c4ccco4)CC3)n2Cc2cccc(Cl)c2)n(C)c1=O	13	7.1*	0	-13	-2	1
SMILES	SR-BI DiI-HDL act	Rin1-Abl PPI inh	GRK2 aptamer HTS	SR-BI HDL uptake	Rin1-Abl confirm	GFP quench	others
COc1ccc(C(CNC(=O)c2ccc(C)c(S(=O)(=O)N3CCCCC3)c2)N2CCCC2)cc1 (stereo not drawn)	-60	1	·	60	·	·
CCOC(=O)CCCCCC(=O)Nc1ccc2c(c1)CC(=O)N([C@H](C)CO)C[C@@H](C)[C@H](CN(C)Cc1ccc3c(c1)OCO3)O2	-23	16*	0	23	18*	-1	GFP quench dose=>68
C=CCN(CC=C)C(=S)NC(=O)Cc1cccc2ccccc12	-5	10*	1	5	-2	-1
O=C(CN1CCN(CC(=O)Nc2ccccc2Cl)CC1)NCC1(N2CCOCC2)CCCCC1	-19	1	·	19	·	·
Cc1cc(C(=O)N/N=C2\CCCc3ccccc32)c(C)o1	4	11*	0	-4	-1	-2
CCN(CC)CCNc1ncnc2c1sc1nc(N3CCOCC3)c3c(c12)CCCC3	3	11*	0	-3	3	-1
CC[C@]12c3[nH]c4cc(CCC(=O)N(C)C)ccc4c3CCN1C(=O)[C@@H](CC(=O)NCCC1=CCCCC1)C[C@@H]2C(=O)N1CCN(C(=O)C2CC2)CC1	-1	-2	2	1	·	·
Cn1c(=O)c2c(nc(N3CCC(C(N)=O)CC3)n2CCSc2nc3ccccc3s2)n(C)c1=O	-16	9.7*	0	16	7.0*	0
COc1cc2c3c(c1)/C(=C1/SC(NC(C)=O)=NC1=O)C(=O)N3C(C)(C)C=C2C	-20	-6	3	20	·	·
COc1ccc(NC(=O)C2(C)CCN2C(=O)CC2CCCC2)cc1OC (stereo not drawn)	·	-6	·	·	·	·
COc1ccc(C(CNC(=O)COc2cc(C)ccc2Cl)N2CCCCC2)cc1 (stereo not drawn)	-10	14*	3	10	-1	-4
NC(=O)c1cccc(-c2ccnc3c2CC(C(=O)NCc2ccco2)O3)c1 (stereo not drawn)	·	1	·	·	·	·
O=C1NNC(c2ccccc2)=N/C1=C\c1ccccc1Cl	-16	6.8*	·	16	8.3*	-1
FC(F)(F)c1cnc(NNC(=S)Nc2ccccc2Cl)c(Cl)c1	-48	5.7*	0	48	-1	0
COc1cc(C(=O)OCC(=O)NCc2ccc(F)cc2)ccc1OCC(C)C	13	2	0	-13	·	·
CS(=O)(=O)N(CC(=O)Nc1ccc(S(=O)(=O)N2CCOCC2)cc1)c1ccccc1Br	-6	9.4*	2	6	-3	2
Cc1ccc(CNC(=O)Cc2ccc(NC3=NC4CS(=O)(=O)CC4S3)cc2)cc1 (stereo not drawn)	6	10*	3	-6	6	1
COc1cccc(C(=Cc2ccc([N+](=O)[O-])cc2)C(=O)O)c1	·	-2	·	·	·	·
COCCCn1c(SCC(=O)Nc2ccc(C(C)=O)cc2)nc2ccccc2c1=O	-11	10*	0	11	7.4*	1
CCOc1ccc(/C=C2\CCCc3c2nc2ccccc2c3C(=O)O)cc1OC	26	-8	7	-26	·	·
COc1ccccc1CNc1nc(NCc2ccc(NC(C)=O)cc2)c2sccc2n1	·	10*	·	·	7.8*	2
CC(=O)Nc1ccc(-c2ccnc3c2CC(C)(C(=O)Nc2ccc(C(C)C)cc2)O3)cc1 (stereo not drawn)	·	-3	·	·	·	·
CCOc1ccc(CNC(=S)N/N=C/c2cccnc2)cc1	17	2	0	-17	·	·
COCCn1nnnc1C(c1ccccc1)N1CCN(c2ccccc2)CC1 (stereo not drawn)	0	-1	1	0	·	·
